Measured values reported in ChEMBL document CHEMBL4396885, “Thioether-based 2-aminobenzamide derivatives: Novel HDAC inhibitors with potent in vitro and in vivo antitumor activity” (Eur J Med Chem, 2019).

Columns and labels:
[1] = target: Histone deacetylase 3/NCoR1 (Homo sapiens, UniProt O15379); experiment: Inhibition of recombinant human HDAC3/NCOR1 assessed as decrease in deacetylation of FLUOR DE LYS SIRT1 substrate preincubated for 10 mins followed by substrate addition and measured after 30 mins by fluorescence based assay; assay type: protein-complex assay
A-375 [2] = experiment: Antiproliferative activity against human A375 cells assessed as growth inhibition at 2 uM after 72 hrs by CCK-8 assay relative to control; assay type: functional; conditions: A-375, 72 h, read-out: GI
A-375 [3] = experiment: Antiproliferative activity against human A375 cells assessed as decrease in cell viability after 72 hrs by CCK-8 assay; assay type: functional, cell-based; conditions: A-375, 72 h
Summary of the method: (§1)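 Cells grown to 70–85% confluence (A375, A549, HCT116 in RPMI1640; HeLa, SMMC7721 in DMEM; 10% FBS, 37 °C, 5% CO2), seeded 4000/well, dosed after 12 h across a concentration range, incubated 72 h, then CCK-8 for 1 h; absorbance at 450 nm. IC50 as mean ± SD of three separate experiments.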

NIH3T3 = experiment: Cytotoxicity against mouse NIH/3T3 cells assessed as reduction in cell viability after 72 hrs by CCK-8 assay; assay type: cell-based; conditions: NIH3T3, 72 h
[4] = target: T1, Protein deacetylase HDAC6 (Homo sapiens, UniProt Q9UBN7); experiment: Inhibition of recombinant human His tagged HDAC6 expressed in baculovirus infected insect cells assessed as decrease in deacetylation of FLUOR DE LYS SIRT1 substrate by measuring decrease in fluorescence preincubated for 10 mins followed by substrate addition and measured after 30 mins by fluorescence based assay
T1 sequence (Q9UBN7 whole entry): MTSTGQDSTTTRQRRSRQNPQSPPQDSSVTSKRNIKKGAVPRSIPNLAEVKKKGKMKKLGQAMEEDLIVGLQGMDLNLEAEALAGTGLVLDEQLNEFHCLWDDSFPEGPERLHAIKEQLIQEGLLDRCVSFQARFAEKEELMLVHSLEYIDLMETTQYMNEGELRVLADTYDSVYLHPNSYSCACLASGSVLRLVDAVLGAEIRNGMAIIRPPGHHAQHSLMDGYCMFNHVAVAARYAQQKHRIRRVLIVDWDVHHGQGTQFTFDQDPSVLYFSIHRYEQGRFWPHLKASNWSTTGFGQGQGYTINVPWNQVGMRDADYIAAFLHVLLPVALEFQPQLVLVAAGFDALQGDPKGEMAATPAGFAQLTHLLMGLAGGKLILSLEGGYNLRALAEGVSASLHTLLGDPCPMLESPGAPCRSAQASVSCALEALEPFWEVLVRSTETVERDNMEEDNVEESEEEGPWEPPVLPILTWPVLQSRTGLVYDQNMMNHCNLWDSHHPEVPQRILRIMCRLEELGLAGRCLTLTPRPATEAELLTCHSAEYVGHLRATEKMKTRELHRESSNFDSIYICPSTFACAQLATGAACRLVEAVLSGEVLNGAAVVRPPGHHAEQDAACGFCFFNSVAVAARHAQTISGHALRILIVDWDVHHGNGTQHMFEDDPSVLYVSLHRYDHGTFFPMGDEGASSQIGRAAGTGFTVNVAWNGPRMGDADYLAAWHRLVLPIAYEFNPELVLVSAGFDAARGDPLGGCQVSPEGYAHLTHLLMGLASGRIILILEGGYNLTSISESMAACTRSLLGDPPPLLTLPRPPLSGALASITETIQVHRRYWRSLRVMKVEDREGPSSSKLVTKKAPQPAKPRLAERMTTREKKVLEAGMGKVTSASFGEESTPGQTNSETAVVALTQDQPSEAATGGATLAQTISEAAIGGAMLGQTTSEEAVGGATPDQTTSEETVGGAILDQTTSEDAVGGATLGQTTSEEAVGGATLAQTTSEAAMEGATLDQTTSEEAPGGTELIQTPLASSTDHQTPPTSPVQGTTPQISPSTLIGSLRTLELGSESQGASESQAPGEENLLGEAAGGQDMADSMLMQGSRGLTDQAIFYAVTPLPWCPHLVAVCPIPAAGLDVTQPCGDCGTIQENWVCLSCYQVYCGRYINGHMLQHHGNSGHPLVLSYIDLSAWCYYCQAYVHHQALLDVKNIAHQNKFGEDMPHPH

A-375 [5] = experiment: Antiproliferative activity against human A375 cells assessed as growth inhibition at 8 uM after 72 hrs by CCK-8 assay relative to control; assay type: functional; conditions: A-375, 72 h, read-out: GI
HCT-116 [6] = experiment: Antiproliferative activity against human HCT116 cells assessed as decrease in cell viability after 72 hrs by CCK-8 assay; assay type: functional, cell-based; conditions: HCT-116, 72 h; summary of the method: as §1
A549 [7] = experiment: Antiproliferative activity against human A549 cells assessed as growth inhibition at 2 uM after 72 hrs by CCK-8 assay relative to control; assay type: functional; conditions: A549, 72 h, read-out: GI
SMMC-7721 [8] = experiment: Antiproliferative activity against human SMMC7721 cells assessed as growth inhibition at 8 uM after 72 hrs by CCK-8 assay relative to control; assay type: functional; conditions: SMMC-7721, 72 h, read-out: GI
HCT-116 [9] = experiment: Antiproliferative activity against human HCT116 cells assessed as growth inhibition at 2 uM after 72 hrs by CCK-8 assay relative to control; assay type: functional; conditions: HCT-116, 72 h, read-out: GI
HeLa [10] = experiment: Antiproliferative activity against human HeLa cells assessed as decrease in cell viability after 72 hrs by CCK-8 assay; assay type: functional, cell-based; summary of the method: as §1
A549 [11] = experiment: Antiproliferative activity against human A549 cells assessed as decrease in cell viability after 72 hrs by CCK-8 assay; assay type: functional, cell-based; conditions: A549, 72 h; summary of the method: as §1
HeLa [12] = experiment: Antiproliferative activity against human HeLa cells assessed as growth inhibition at 2 uM after 72 hrs by CCK-8 assay relative to control; assay type: functional; conditions: read-out: GI
Histone deacetylase 2 = Histone deacetylase 2 (Homo sapiens, UniProt Q92769); experiment: Inhibition of recombinant human HDAC2 assessed as decrease in deacetylation of FLUOR DE LYS Green substrate preincubated for 10 mins followed by substrate addition and measured after 30 mins by fluorescence based assay
Histone deacetylase 1 = Histone deacetylase 1 (Homo sapiens, UniProt Q13547); experiment: Inhibition of recombinant human His tagged HDAC1 expressed in baculovirus infected insect cells assessed as decrease in deacetylation of FLUOR DE LYS Green substrate preincubated for 10 mins followed by substrate addition and measured after 30 mins by fluorescence based assay
HCT-116 [13] = experiment: Antiproliferative activity against human HCT116 cells assessed as growth inhibition at 8 uM after 72 hrs by CCK-8 assay relative to control; assay type: functional; conditions: HCT-116, 72 h, read-out: GI
SMMC-7721 [14] = experiment: Antiproliferative activity against human SMMC7721 cells assessed as growth inhibition at 2 uM after 72 hrs by CCK-8 assay relative to control; assay type: functional; conditions: SMMC-7721, 72 h, read-out: GI
Histone deacetylase = experiment: Inhibition of HDAC in human HeLa cell nuclear extract assessed as decrease in deacetylation of FLUOR DE LYS Green substrate preincubated for 10 mins followed by substrate addition and measured after 30 mins by fluorescence based assay; assay type: cell-free
HeLa [15] = experiment: Antiproliferative activity against human HeLa cells assessed as growth inhibition at 8 uM after 72 hrs by CCK-8 assay relative to control; assay type: functional; conditions: read-out: GI
SMMC-7721 [16] = experiment: Antiproliferative activity against human SMMC7721 cells assessed as decrease in cell viability after 72 hrs by CCK-8 assay; assay type: functional, cell-based; conditions: SMMC-7721, 72 h; summary of the method: as §1
Histone deacetylase 8 = target: T2, Histone deacetylase 8 (Homo sapiens, UniProt Q9BY41); experiment: Inhibition of recombinant human HDAC8 assessed as decrease in deacetylation of FLUOR DE LYS substrate preincubated for 10 mins followed by substrate addition and measured after 30 mins by fluorescence based assay
T2 sequence (Q9BY41 whole entry): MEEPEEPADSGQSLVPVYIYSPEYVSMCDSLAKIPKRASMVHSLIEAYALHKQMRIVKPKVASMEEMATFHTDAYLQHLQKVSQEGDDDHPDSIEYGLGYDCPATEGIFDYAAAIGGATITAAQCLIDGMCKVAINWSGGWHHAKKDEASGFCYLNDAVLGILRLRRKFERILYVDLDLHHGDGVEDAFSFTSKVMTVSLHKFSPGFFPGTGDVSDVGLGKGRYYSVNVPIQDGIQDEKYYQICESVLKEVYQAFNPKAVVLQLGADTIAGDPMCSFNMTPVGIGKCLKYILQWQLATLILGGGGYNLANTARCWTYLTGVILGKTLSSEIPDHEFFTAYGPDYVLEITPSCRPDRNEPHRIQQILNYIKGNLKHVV

A549 [17] = experiment: Antiproliferative activity against human A549 cells assessed as growth inhibition at 8 uM after 72 hrs by CCK-8 assay relative to control; assay type: functional; conditions: A549, 72 h, read-out: GI

Chain of Histone deacetylase 1 (Q13547 whole entry): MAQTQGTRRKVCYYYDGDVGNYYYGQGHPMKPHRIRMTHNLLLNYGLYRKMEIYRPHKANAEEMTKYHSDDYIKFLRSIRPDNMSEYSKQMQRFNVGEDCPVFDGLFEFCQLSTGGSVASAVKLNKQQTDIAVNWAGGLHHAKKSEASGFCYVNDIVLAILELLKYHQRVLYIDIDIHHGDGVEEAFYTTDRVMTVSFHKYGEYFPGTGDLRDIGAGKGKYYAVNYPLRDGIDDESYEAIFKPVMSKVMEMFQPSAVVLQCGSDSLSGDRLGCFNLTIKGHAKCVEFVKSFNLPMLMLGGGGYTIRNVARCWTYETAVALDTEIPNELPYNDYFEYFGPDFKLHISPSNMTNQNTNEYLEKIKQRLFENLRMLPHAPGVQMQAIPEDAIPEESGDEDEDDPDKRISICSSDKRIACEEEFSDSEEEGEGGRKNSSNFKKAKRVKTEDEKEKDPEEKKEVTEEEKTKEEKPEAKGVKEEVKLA
Chain of Histone deacetylase 3/NCoR1 (O15379 whole entry): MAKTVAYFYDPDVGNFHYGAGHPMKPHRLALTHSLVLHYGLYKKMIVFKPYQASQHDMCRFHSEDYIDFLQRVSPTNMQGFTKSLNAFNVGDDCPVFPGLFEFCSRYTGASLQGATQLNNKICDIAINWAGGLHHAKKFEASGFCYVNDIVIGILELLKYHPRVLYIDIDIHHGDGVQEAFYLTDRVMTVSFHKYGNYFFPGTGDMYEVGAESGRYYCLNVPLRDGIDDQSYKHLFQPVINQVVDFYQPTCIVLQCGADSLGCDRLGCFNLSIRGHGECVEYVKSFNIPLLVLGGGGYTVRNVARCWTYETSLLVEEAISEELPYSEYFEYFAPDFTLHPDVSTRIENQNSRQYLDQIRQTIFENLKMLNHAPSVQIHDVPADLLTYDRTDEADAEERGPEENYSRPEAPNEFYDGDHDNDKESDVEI
Chain of Histone deacetylase 3/NCoR1 (O75376 whole entry, further chain): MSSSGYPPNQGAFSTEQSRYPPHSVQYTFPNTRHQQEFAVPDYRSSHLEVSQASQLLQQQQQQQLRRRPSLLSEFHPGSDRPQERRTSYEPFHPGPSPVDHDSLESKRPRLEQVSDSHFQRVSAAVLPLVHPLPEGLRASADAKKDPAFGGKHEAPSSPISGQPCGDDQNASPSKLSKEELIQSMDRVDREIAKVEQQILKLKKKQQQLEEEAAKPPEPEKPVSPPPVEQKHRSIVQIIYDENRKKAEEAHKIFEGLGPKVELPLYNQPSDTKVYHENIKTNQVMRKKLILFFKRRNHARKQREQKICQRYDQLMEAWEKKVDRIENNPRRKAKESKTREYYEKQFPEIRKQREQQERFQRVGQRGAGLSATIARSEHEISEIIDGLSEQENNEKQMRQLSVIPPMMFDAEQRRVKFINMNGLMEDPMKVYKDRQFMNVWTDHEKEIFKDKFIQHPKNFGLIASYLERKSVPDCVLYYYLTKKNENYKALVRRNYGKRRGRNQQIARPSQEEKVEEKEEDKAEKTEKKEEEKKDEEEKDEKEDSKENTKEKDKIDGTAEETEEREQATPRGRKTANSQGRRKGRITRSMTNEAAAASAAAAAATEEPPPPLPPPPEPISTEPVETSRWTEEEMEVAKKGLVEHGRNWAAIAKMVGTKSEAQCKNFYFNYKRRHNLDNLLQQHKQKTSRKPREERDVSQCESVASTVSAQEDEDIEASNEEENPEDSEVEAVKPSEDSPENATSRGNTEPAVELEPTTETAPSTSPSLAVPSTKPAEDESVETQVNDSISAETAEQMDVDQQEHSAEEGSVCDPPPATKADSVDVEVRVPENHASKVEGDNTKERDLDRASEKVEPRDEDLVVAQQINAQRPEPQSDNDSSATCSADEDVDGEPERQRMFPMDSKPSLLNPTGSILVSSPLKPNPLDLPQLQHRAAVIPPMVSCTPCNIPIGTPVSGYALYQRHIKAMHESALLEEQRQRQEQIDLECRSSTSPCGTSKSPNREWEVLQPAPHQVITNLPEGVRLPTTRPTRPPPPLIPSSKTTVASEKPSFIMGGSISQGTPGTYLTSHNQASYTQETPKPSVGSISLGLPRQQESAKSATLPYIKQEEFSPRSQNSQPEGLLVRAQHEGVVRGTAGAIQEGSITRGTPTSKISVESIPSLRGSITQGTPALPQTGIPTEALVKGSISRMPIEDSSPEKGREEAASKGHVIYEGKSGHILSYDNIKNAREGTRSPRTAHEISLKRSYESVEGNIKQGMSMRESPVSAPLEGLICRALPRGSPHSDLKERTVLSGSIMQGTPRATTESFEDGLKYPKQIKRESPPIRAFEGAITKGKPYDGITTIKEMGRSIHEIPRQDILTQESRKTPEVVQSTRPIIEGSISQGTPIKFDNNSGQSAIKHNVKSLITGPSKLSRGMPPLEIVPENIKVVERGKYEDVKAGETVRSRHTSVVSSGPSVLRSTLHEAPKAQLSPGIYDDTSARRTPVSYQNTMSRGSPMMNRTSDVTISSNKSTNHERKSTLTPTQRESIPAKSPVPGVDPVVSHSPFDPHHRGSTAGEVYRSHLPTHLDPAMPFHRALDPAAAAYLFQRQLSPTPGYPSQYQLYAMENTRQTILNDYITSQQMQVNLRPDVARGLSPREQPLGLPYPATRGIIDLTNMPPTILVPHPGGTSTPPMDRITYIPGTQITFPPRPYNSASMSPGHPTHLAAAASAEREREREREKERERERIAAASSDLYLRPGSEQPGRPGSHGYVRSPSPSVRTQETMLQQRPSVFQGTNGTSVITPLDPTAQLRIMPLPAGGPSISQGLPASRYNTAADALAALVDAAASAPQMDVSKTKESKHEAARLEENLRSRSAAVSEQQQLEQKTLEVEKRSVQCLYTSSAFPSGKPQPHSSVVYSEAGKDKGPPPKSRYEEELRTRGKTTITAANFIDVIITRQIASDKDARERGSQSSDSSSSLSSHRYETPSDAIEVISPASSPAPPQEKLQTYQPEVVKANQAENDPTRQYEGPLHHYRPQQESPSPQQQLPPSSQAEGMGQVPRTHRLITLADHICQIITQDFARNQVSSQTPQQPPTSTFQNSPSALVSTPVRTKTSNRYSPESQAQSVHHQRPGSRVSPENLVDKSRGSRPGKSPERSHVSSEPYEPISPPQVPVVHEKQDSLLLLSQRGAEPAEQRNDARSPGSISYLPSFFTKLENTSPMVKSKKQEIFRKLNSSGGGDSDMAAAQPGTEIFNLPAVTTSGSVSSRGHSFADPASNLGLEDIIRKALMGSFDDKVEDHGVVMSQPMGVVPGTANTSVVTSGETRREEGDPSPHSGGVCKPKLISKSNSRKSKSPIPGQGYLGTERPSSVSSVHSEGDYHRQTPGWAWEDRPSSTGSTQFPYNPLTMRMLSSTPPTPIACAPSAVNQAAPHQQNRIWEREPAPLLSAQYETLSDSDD
Chain of Histone deacetylase 2 (Q92769 whole entry): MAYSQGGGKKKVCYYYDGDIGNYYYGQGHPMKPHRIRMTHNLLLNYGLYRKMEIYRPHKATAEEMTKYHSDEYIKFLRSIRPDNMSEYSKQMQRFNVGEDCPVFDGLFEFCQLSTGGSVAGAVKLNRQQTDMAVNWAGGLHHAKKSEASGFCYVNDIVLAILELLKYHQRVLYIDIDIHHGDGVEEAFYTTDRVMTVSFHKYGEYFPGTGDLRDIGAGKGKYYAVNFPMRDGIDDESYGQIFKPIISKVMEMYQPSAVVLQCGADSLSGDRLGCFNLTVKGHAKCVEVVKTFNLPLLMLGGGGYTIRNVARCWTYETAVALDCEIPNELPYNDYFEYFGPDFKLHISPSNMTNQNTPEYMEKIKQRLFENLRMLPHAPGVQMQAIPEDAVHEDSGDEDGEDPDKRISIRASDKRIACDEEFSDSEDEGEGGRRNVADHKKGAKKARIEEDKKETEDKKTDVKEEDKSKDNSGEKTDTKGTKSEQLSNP

| SMILES | IC50 [1] [nM] | inhibition of growth at 2 µM (A-375 [2]) [%] | IC50 (A-375 [3]) [nM] | IC50 (NIH3T3) [nM] | IC50 [4] [nM] | inhibition of growth at 8 µM (A-375 [5]) [%] | IC50 (HCT-116 [6]) [nM] | inhibition of growth at 2 µM (A549 [7]) [%] | inhibition of growth at 8 µM (SMMC-7721 [8]) [%] | inhibition of growth at 2 µM (HCT-116 [9]) [%] | IC50 (HeLa [10]) [nM] | IC50 (A549 [11]) [nM] | inhibition of growth at 2 µM (HeLa [12]) [%] | IC50 (Histone deacetylase 2) [nM] | IC50 (Histone deacetylase 1) [nM] | inhibition of growth at 8 µM (HCT-116 [13]) [%] | inhibition of growth at 2 µM (SMMC-7721 [14]) [%] | inhibition of growth at 8 µM (HeLa [15]) [%] | IC50 (SMMC-7721 [16]) [nM] | inhibition of growth at 8 µM (A549 [17]) [%] | further results |
| --- | --- | --- | --- | --- | --- | --- | --- | --- | --- | --- | --- | --- | --- | --- | --- | --- | --- | --- | --- | --- | --- |
| Nc1ccccc1NC(=O)c1ccc(CSc2nccc(C(F)(F)F)n2)cc1 | 274 | 54.4 | 1550 | 1850 | > 32000 | 80.1 | 1140 | 75.4 | 80.6 | 82.7 | 1140 | 970 | 68.3 | 441 | 11 | 93.1 | 66.1 | 83.4 | 1890 | 95.1 | IC50 (Histone deacetylase): 1995 nM; IC50 (Histone deacetylase 8): > 32000 nM |
| COc1ccc(SCc2ccc(C(=O)Nc3ccccc3N)cc2)cc1OC | – | 18.1 | 4420 | – | – | 84.6 | 2000 | 19.9 | 78.9 | 33.6 | 3070 | 5680 | 15.2 | – | – | 91.5 | 20.2 | 79.9 | 3400 | 80.1 | – |
| Nc1ccccc1NC(=O)c1ccc(CSCCc2ccccc2)cc1 | – | 21.8 | 2860 | – | – | 69.9 | 2810 | 44.9 | 77.9 | 30.5 | 6430 | 3250 | 27.7 | – | – | 81.3 | 28.1 | 74.8 | 4880 | 84.1 | – |
| Cc1cc(C)cc(SCc2ccc(C(=O)Nc3ccccc3N)cc2)c1 | 381 | 48.5 | 3670 | 3340 | > 32000 | 74.7 | 2490 | 33.3 | 85.1 | 3.22 | 2090 | 2890 | 40.1 | 139 | 20 | 72.9 | 29.1 | 78.8 | 2760 | 78.5 | IC50 (Histone deacetylase): 10720 nM; IC50 (Histone deacetylase 8): > 32000 nM |
